Experimental data taken from ChEMBL document CHEMBL4152184, “NB 06: From a simple lysosomotropic aSMase inhibitor to tools for elucidating the role of lysosomes in signaling apoptosis and LPS-induced inflammation” (Eur J Med Chem, 2018).
The source made the active and inactive calls. The rule behind the calls is not given here.

Assays:
[1] = target: T1, Sphingomyelin phosphodiesterase (Homo sapiens) (UniProt P17405); assay: Inhibition of mmLDL-stimulated acid sphingomyelinase in human PBMC lysates at 2 to 50 uM preincubated for 30 mins followed by mmLDL stimulation measured after 4 hrs by YO-PRO-1/Hoechst 33342 staining based assay
T1 sequence (whole entry): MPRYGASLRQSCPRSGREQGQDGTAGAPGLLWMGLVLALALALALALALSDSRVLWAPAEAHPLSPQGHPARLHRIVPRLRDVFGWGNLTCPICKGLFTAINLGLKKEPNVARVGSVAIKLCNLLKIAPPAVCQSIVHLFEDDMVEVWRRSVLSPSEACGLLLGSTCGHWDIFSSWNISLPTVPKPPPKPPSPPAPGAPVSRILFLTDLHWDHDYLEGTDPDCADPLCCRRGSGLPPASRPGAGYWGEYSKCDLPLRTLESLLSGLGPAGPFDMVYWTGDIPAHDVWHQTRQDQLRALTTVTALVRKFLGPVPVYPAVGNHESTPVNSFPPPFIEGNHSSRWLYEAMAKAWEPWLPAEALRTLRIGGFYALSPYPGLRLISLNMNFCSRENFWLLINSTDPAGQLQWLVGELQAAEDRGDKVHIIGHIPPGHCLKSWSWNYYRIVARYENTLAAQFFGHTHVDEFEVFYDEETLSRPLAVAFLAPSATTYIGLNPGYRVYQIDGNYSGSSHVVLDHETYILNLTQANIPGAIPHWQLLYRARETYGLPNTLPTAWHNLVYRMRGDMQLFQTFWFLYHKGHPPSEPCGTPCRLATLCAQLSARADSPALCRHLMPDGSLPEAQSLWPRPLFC

[2] = target: T2, Acid ceramidase (Homo sapiens) (UniProt Q13510); assay: Inhibition of mmLDL-stimulated acid ceramidase in human PBMC assessed as ratio of C24:1-ceramide/lipid phosphate level at 10 uM preincubated for 30 mins followed by mmLDL stimulation measured after 4 hrs by HPLC method (reference value: 1.16); assay type: cell-based
T2 sequence (whole entry): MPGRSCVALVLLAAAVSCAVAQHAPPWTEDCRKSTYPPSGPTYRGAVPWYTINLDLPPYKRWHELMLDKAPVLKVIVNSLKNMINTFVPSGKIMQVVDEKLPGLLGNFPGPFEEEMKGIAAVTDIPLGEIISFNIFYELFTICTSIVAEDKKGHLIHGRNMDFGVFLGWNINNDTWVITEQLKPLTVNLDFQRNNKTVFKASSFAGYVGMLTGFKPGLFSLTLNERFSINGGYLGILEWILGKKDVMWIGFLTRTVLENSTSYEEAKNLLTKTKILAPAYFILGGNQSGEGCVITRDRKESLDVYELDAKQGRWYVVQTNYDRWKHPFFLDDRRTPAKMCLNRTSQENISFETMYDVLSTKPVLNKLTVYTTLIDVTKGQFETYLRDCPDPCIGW
Outline: (§1)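 Human macrophages from primary culture were preincubated 30 min with 10 µM compound. They were then stimulated 4 h with mmLDL (54 µg/mL), TNFalpha (3 ng/mL) or exogenous C6-ceramide (10 µM), or left unstimulated. Individual ceramide species (C16 and C24:1) were quantified in the cell lipid extracts.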

[3] = target: T2, Acid ceramidase (Homo sapiens); assay: Inhibition of exogenous C6-ceramid-stimulated acid ceramidase in human PBMC assessed as ratio of C24:1-ceramide/lipid phosphate level at 10 uM preincubated for 30 mins followed by C6-ceramid stimulation measured after 4 hrs by HPLC method (reference value: 2.65); assay type: cell-based; outline: as §1
[4] = test system: MONO-MAC-6; assay: Upregulation of FCGR2B mRNA expression level in LPS-stimulated human MONO-MAC-6 cells preincubated for 30 mins followed by LPS stimulation measured after 4 hrs by qRT-PCR analysis relative to control; assay type: functional
[5] = test system: MONO-MAC-6; assay: Downregulation of CXCL3 mRNA expression level in human MONO-MAC-6 cells at 5 uM incubated for 30 mins measured after 6 hrs by oligonucleotide array hybridization assay relative to control; assay type: functional
Outline: (§2)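 Total RNA was isolated, transcribed and labeled with DY-647 dye, then co-hybridized with DY-548-labeled cDNA from untreated cells on an inflammation oligonucleotide chip (780 gene probes). Differential expression >1.5 was taken as significant.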

[6] = test system: MONO-MAC-6; assay: Upregulation of CCL4 mRNA expression level in LPS-stimulated human MONO-MAC-6 cells at 5 uM preincubated for 30 mins followed by LPS stimulation measured after 1 hr by oligonucleotide array hybridization assay (reference value: 1.14); assay type: functional
[7] = test system: MONO-MAC-6; assay: Upregulation of CCL4 mRNA expression level in human MONO-MAC-6 cells at 5 uM incubated for 30 mins measured after 1 hr by oligonucleotide array hybridization assay relative to control; assay type: functional
[8] = test system: MONO-MAC-6; assay: Downregulation of CCL20 mRNA expression level in human MONO-MAC-6 cells at 5 uM incubated for 30 mins measured after 2 hrs by oligonucleotide array hybridization assay relative to control; assay type: functional; outline: as §2
[9] = test system: MONO-MAC-6; assay: Downregulation of CCL20 mRNA expression level in LPS-stimulated human MONO-MAC-6 cells at 5 uM preincubated for 30 mins followed by LPS stimulation measured after 6 hrs by oligonucleotide array hybridization assay (reference value: 5.78); assay type: functional; outline: as §2
[10] = test system: MONO-MAC-6; assay: Downregulation of CXCL10 mRNA expression level in human MONO-MAC-6 cells at 5 uM incubated for 30 mins measured after 4 hrs by oligonucleotide array hybridization assay relative to control; assay type: functional; outline: as §2
[11] = test system: MONO-MAC-6; assay: Downregulation of CXCL10 mRNA expression level in human MONO-MAC-6 cells at 5 uM incubated for 30 mins measured after 6 hrs by oligonucleotide array hybridization assay relative to control; assay type: functional; outline: as §2
[12] = test system: MONO-MAC-6; assay: Downregulation of CXCL2 mRNA expression level in human MONO-MAC-6 cells at 5 uM incubated for 30 mins measured after 4 hrs by oligonucleotide array hybridization assay relative to control; assay type: functional; outline: as §2
[13] = test system: MONO-MAC-6; assay: Upregulation of PTGS2 mRNA expression level in LPS-stimulated human MONO-MAC-6 cells at 5 uM preincubated for 30 mins followed by LPS stimulation measured after 1 hr by oligonucleotide array hybridization assay (reference value: 1.01); assay type: functional
[14] = test system: MONO-MAC-6; assay: Upregulation of PTGS2 mRNA expression level in LPS-stimulated human MONO-MAC-6 cells at 5 uM preincubated for 30 mins followed by LPS stimulation measured after 4 hrs by oligonucleotide array hybridization assay (reference value: 5.29); assay type: functional
[15] = test system: MONO-MAC-6; assay: Upregulation of PTGS2 mRNA expression level in human MONO-MAC-6 cells at 5 uM incubated for 30 mins measured after 4 hrs by oligonucleotide array hybridization assay relative to control; assay type: functional
[16] = test system: MONO-MAC-6; assay: Upregulation of ICAM1 mRNA expression level in LPS-stimulated human MONO-MAC-6 cells at 5 uM preincubated for 30 mins followed by LPS stimulation measured after 6 hrs by oligonucleotide array hybridization assay (reference value: 2.90); assay type: functional
[17] = test system: MONO-MAC-6; assay: Downregulation of CXCL2 mRNA expression level in human MONO-MAC-6 cells at 5 uM incubated for 30 mins measured after 1 hr by qRT-PCR method relative to control; assay type: functional
[18] = target: T3, Sphingomyelin phosphodiesterase (Homo sapiens, UniProt P17405); assay: Inhibition of mmLDL-stimulated acid sphingomyelinase in human PBMC lysates using BODIPY FL C5-sphingomyelin as substrate preincubated for 30 mins followed by mmLDL stimulation measured after 2 hrs by HPLC method
T3 sequence (P17405 whole entry): T1 sequence (whole entry)

COc1ccc(CCN(C)CCCn2c3ccccc3c3ccccc32)cc1
inhibition [1]: Active
Ratio [2]: 2.45
Ratio [3]: 2.65
fold change (FC) [4]: 2.93
fold change (FC) [5]: 4.67
fold change (FC) [6]: 1.24
fold change (FC) [7]: 1.22
fold change (FC) [8]: 1
fold change (FC) [9]: 1.07
fold change (FC) [10]: 2.08
fold change (FC) [11]: 6.7
fold change (FC) [12]: 2.28
fold change (FC) [13]: 1.1
fold change (FC) [14]: 4.07
fold change (FC) [15]: 1.17
fold change (FC) [16]: 1.15
fold change (FC) [17]: 1.01
IC50 [18]: 13 to 17 µM
